High-throughput results (PubChem)
Sampled rows, rich in hits. Any-hit rate of the full collection: about 3%.
aDG glyco act: alpha-DG glycosylation activation; Pro5-aDG cells, alpha-DG glycosylation AlphaScreen (IIH6); 0% Pro5, 100% B10-LARGE cell signal; activation, % at 10 µM; hit rate 0.22% among 360,000; AID 624168;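 active = activation of at least 8% versus controls, or a plate z-score of at least 8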;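 note: Pro5 are CHO cells carrying HIG-tagged alpha-DG that lacks glycosylation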
NPR1 activator: GC-A (human) enzyme activation | AID 1671463 | hit rate 0.14% among 370,000 | activation, % at 10 µM | P16066 | HEK293 GC-A cells, cGMP TR-FRET, EC30 ANP; 0% at EC30 ANP, 100% saturating ANP; in the data active = activation above about 40%
NR3A LBD binder: modulators (binders) of human NR3A ligand-binding domain; NR3A LBD differential scanning fluorimetry, Tm shift; 0% = protein alone, 100% = glycine-bound protein; Tm shift relative to glycine control, % at 25 µM; hit rate 2.5% among 340,000;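 active = melting temperature shift of at least 10% of the positive control shift, at one fixed dose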
NPR2 activator: GC-B (human) receptor activation; HEK293-GC-B cells, CNP EC30, cGMP TR-FRET; 0% at EC30 CNP, 100% saturating CNP; activation, % at 10 µM; hit rate 0.11% among 370,000; AID 1920062;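 active = activation at 10 µM reaching about 35% in either raw or pattern-adjusted values, limit read from the data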
GASC-1 inh: inhibitors of human GASC-1 (JMJD2C) demethylase; inhibition, % at 2.35 µM; AID 2099; Q9H3R0; hit rate 0.069% among 330,000; GST-JMJD2C(1-420) H3K9me3 demethylation, DELFIA europium;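 active = more than half of a compound's replicate wells show inhibition beyond 50%, single wells judged on their own value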;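 note: signal counts dimethyl H3K9 product captured on neutravidin plate; 0% = median of DMSO wells and 100% = 0.3 times that DMSO median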
Target sequence (Q9H3R0 1-420 limits assumed): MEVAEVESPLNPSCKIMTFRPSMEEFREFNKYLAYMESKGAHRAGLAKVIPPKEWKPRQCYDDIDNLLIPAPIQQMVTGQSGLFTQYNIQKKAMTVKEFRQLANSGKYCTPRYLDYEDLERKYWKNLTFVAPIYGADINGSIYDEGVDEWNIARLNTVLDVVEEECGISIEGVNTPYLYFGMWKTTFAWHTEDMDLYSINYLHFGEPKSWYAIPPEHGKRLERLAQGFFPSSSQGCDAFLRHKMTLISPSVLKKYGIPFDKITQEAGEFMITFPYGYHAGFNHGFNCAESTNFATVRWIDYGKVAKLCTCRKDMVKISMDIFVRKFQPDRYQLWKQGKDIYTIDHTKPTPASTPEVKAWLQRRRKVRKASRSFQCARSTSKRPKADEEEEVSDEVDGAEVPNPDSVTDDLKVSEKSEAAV
Lipid droplet: hepatic lipid droplet formation modulation | inhibition, % at 6.5 µM | AML12 mouse hepatocytes, oleate lipid droplets, BODIPY imaging | hit rate 0.4% among 240,000;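 active = lipid droplet intensity inhibited by at least 50%, with more than 500 cells counted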
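Assay system: AML12 mouse liver cells | Compound dosing: One dose, 6.5 µM compound | Read-out basis: Droplet intensity reduction, % inhibition | Measured by: Fluorescence imaging, 20x objective, two fields per well | Schedule: Overnight treatment with compound plus oleate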
Active calls of the source: *; . = no result given.

SMILES | aDG glyco act | NPR1 activator | NR3A LBD binder | NPR2 activator | GASC-1 inh | Lipid droplet
CC(=O)Nc1ccc(S(=O)(=O)Nc2nc3ccccc3nc2Nc2ccc(C(=O)O)c(O)c2)cc1 | 0 | 0 | 24* | 0 | -2 | .
COc1ccc(CN2C(=O)CCCC2(C)c2nnnn2-c2ccc3c(c2)OCCO3)cc1 (stereo unspecified) | . | -2 | . | -3 | . | .
COc1cc(C=C2CN(C)C(=O)C2=O)ccc1O | 0 | -15 | . | -9 | . | .
COc1ccc(NS(=O)(=O)c2cc(NC(=O)c3nc4nc(C)cc(C)n4n3)ccc2C)cc1 | 0 | -4 | 12* | -2 | . | 12
CCOc1ccc(OCCC(=O)OCC(=O)NC(C)c2ccccc2)cc1 (stereo unspecified) | 0 | 0 | 0 | 0 | 7 | .
O=C(COc1ccc(Cl)cc1)Nc1nc(-c2cccs2)cs1 | 0 | 5 | 3 | 4 | -1 | 7
Cc1cc(C)c2c(=O)n(CC(=O)NCCCN3CCN(c4ccccc4F)CC3)sc2n1 | . | . | 3 | . | -9 | -1
Cc1ccc(-c2nc3sc(C(N)=O)c(N)c3c3c2CCCC3)cc1 | 0 | 3 | -18 | -1 | -7 | 1
Cc1ccc(C2/C(=C(\O)c3ccc4c(c3)OCCO4)C(=O)C(=O)N2CC2CCCO2)cc1 (stereo unspecified) | 0 | 4 | -1 | -4 | -10 | 4
COC(=O)[C@]12C[C@H](CC(=O)NCc3ccc(OC)c(OC)c3)C(=O)N(Cc3ccc(Cl)cc3Cl)C1=C[C@H](C(C)(C)C)O[C@@H]2C | . | 0 | . | -14 | . | .
CCOc1ccc(S(=O)(=O)Nc2nc3ccccc3nc2N2CCN(C)CC2)cc1 | 0 | 1 | -2 | 1 | 1 | 8
Cc1nc2nc(-c3ccc(Cl)cc3)nn2c(C)c1Cl | . | . | . | . | 9 | .
COC(=O)c1sc(-c2ccc(Cl)cc2)cc1NC(=O)/C=C/C(=O)O | 0 | 47* | 3 | -9 | -7 | -6
Nc1nonc1-n1nnc(C(=O)N/N=C/c2cccnc2)c1CSc1ccccc1 | 0 | 0 | 19* | 6 | 5 | 28
Nc1nc(F)nc2c1ncn2[C@@H]1O[C@H](COP(=O)(O)O)[C@@H](O)[C@@H]1O | . | 0 | . | -5 | . | .
Cc1ccccc1OCCC(=O)Nc1cccc(S(=O)(=O)Nc2ccccc2Cl)c1 | 0 | -5 | 15* | -1 | 2 | 0
Cc1csc2ncnc(N3CCN(C(=S)Nc4ccc(C(F)(F)F)cc4)CC3)c12 | 0 | -5 | 15* | 0 | -10 | -33
O=c1c2ccccc2[nH]c2ccc(F)cc12 | 1 | 3 | 11* | 3 | 16 | -2
ON=C1c2ccccc2-c2ccc(Br)cc21 | 0 | 1 | -14 | -8 | . | .
Cc1ccc(NC(=O)Nc2nc(-c3ccc(C)s3)cs2)cc1 | 1 | 0 | 24* | 5 | -4 | .
Cc1[nH]c2ccccc2c1C(=O)COC(=O)C1CC(O)CN1S(=O)(=O)c1ccc(Cl)cc1 (stereo unspecified) | 0 | 3 | -12 | 12 | . | .
O=C(C1CCN(c2nnc(N3CCCC3=O)s2)CC1)N1CCN(c2cccc(C(F)(F)F)c2)CC1 | 0 | -2 | 17* | 3 | -11 | 2
CCN1C(=O)/C(=C\c2ccncc2)SC1=Nc1ccc(C)c(C)c1 | 0 | -2 | 13* | 2 | 9 | -11
CC(=O)Nc1cccc(NC(=O)CSc2nccn2Cc2ccco2)c1 | 0 | 0 | 14* | 3 | 31 | 4
COCC1CCCCN1C(=O)c1cc(COc2ccc3ncccc3c2)on1 (stereo unspecified) | 2 | 1 | -3 | 1 | 2 | -48
SMILES | aDG glyco act | NPR1 activator | NR3A LBD binder | NPR2 activator | GASC-1 inh | Lipid droplet
Cn1nc(CC(=O)Nc2ccc3c(c2)OCCO3)c2ccccc2c1=O | 6 | 1 | 0 | -3 | 10 | -55
OC[C@@H]1CN(Cc2ccccc2)C[C@H](n2cnc3c(NC4CC4)ncnc32)O1 | 0 | -5 | . | 0 | . | .
Cc1noc(C)c1S(=O)(=O)N1CCC(C(=O)NCCc2ccc(S(N)(=O)=O)cc2)CC1 | 0 | 5 | 11* | -5 | -7 | -1
N#CCC[C@@H]1CC[C@]2(CCCN(Cc3ccc(Br)cc3)C2)O1 | . | -5 | . | -1 | . | .
CC(/C=N/NC(=O)COc1ccccc1C)=N\NC(=O)COc1ccccc1C | 0 | -3 | 12* | 3 | 17 | 10
Cc1cc(C)cc(NC(=O)CSc2nnc(NC(=O)C3CC3)s2)c1 | 0 | -2 | -3 | -1 | 8 | -6
Cc1c(/C=N/NC(=O)c2ccccc2O)c2ccccn2c1C(=O)c1ccc(F)cc1 | 0 | 4 | 14* | 0 | 5 | -41
CC1CCCN(c2ccc(/C=C(\C#N)c3nn(-c4ccccc4)c(N)c3C#N)cc2[N+](=O)[O-])C1 (stereo unspecified) | -1 | 1 | 12* | -7 | 22 | .
CC(C)(C)N1Cc2nnn(CC3CCCCC3)c2-c2cc(F)ccc2S1(=O)=O | . | -7 | . | -1 | . | .
CCOC(=O)C1CCCN(C(=O)c2cc3nc(-c4ccc5c(c4)OCO5)cc(C(F)(F)F)n3n2)C1 (stereo unspecified) | 0 | 33 | 2 | 37* | -2 | .
CCOC(=O)Cc1csc(NC(=O)c2sc3nc4ccc(C)cc4cc3c2N)n1 | 0 | 19 | 3 | 3 | 5 | .
COc1ccc2nc(N=NC3=C(O)CC(C)(C)CC3=O)sc2c1 | 1 | 1 | 0 | -3 | -20 | -29
C[C@@H](c1ccccc1)N1C[C@H](COCc2ccccc2)Oc2cc(N3CCC[C@@H]3CO)ccc2S1(=O)=O | 0 | -3 | . | 2 | . | .
Nc1ccc(C(=O)Nc2ccc(NC(=O)c3ccco3)c(O)c2)cc1 | 0 | -1 | 22* | -7 | 3 | 4
COc1ccc(Cl)cc1NC(=O)COC(=O)CCc1cc(OC)c(OC)c(OC)c1 | 0 | -1 | -1 | 4 | -15 | 6
CCOC(=O)c1c(N)n(-c2ccc(N)cc2)c2nc3ccccc3nc12 | 0 | 3 | 0 | -3 | 8 | 42
O=C(O)c1cccc(-n2sc3ccccc3c2=O)c1 | 0 | -3 | 23* | -5 | 1 | .
O=C(Nc1ccc(S(=O)(=O)N2CCOCC2)cc1)c1ccco1 | 0 | 2 | 0 | 7 | -1 | 12
O=C(N/N=C/c1cccc(O)c1)c1ccc(COc2ccccc2Br)cc1 | 0 | 4 | 35* | 3 | -2 | 3
O=C(NCc1ccccc1)C(C1CC1)n1c(Cc2cc(F)cc(F)c2)nc2ccccc21 (stereo unspecified) | 1 | -23 | . | -12 | . | .
COc1cc(-n2c(C)nc3cc(C(=O)N4CC(C)CC(C)C4)ccc32)cc(OC)c1OC (stereo unspecified) | . | 8 | . | 8 | . | .
CN(CC(=O)NCc1ccc(F)cc1)Cc1ccc(Br)cc1 | 0 | -7 | -1 | -6 | 1 | -16
CN(C)S(=O)(=O)c1ccc(NC(=O)/C=C/c2ccccc2Cl)cc1 | 0 | -8 | 27* | -3 | 0 | -12
O=C(Nc1ccc(O)cc1)c1ccccc1OCc1ccccc1 | 0 | 9 | -1 | 4 | 11 | -6
Oc1ccccc1-c1nc(NC2CCCC2)c2ccccc2n1 | 0 | 8 | 19* | -1 | 4 | 12
Cc1cccc(NC(=S)NC(NC(=O)OCc2ccccc2)C(Cl)(Cl)Cl)c1 (stereo unspecified) | 0 | 5 | 27* | 3 | -2 | .
